{
  "source": "ChEMBL document CHEMBL4196194",
  "about": "“De Novo Design of α-Helical Lipopeptides Targeting Viral Fusion Proteins: A Promising Strategy for Relatively Broad-Spectrum Antiviral Drug Discovery” (J Med Chem, 2018)",
  "key": {"[1]": {"assay": "Cytotoxicity in MDCK cells assessed as reduction in cell viability incubated for 72 hrs by cell-titer-Glo cell viability assay", "format": "cell-based, Canis lupus familiaris", "details": "dog"}, "[2]": {"assay": "Inhibition of MERS-CoV spike protein-mediated cell-cell fusion in 293T/MERS/EGPF cells assessed as reduction in cell fusion incubated for 4 hrs by inverted fluorescence microscopy", "format": "cell-based, Middle East respiratory syndrome-related coronavirus", "outline": "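Huh-7 cells expressing DPP4 plated 5 × 10^4/well, 5 h at 37 °C; serially diluted peptide added, then 293T cells carrying MERS-CoV S and EGFP (or EGFP-only control cells), 1 × 10^4/well. After 4 h coculture at 37 °C, fused and unfused effector cells counted by fluorescence microscopy.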"}, "[3]": {"assay": "Cytotoxicity in human HuH7 cells assessed as reduction in cell viability incubated for 48 hrs by CCK8 assay", "format": "cell-based, Huh-7", "outline": "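Huh-7 cells (1 × 10^5 cells/mL suspension seeded) grown 12 h at 37 °C, 5% CO2, then serially diluted peptide added for 48 h; untreated blank and Triton X-100 controls. CCK-8 added for 2 h, absorbance at 450 nm.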"}, "Influenza A virus [4]": {"test_system": "Influenza A virus", "assay": "Antiviral activity against Influenza A virus (A/Puerto Rico/8/1934(H1N1)) infected in HEK293T cells assessed as inhibition of viral replicon activity up to 20 uM incubated for 30 hrs by dual-Glo luciferase assay", "format": "functional, organism-based", "outline": "(§1)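 HEK293T cells (2.5 × 10^4/well) transfected with plasmids for NP, PB1, PB2, PA plus p0LN-S-Luc firefly and pRL-SV40 Renilla reporters; serially diluted compound added 6 h post-transfection, luciferase read after 30 h by Dual-Glo. Activity = firefly/Renilla ratio; % inhibition normalized to positive and negative controls, curve-fitted; three independent measurements.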"}, "Influenza A virus [5]": {"test_system": "Influenza A virus", "assay": "Antiviral activity against influenza A virus Hong Kong/8/1968(H3N2) infected in HEK293T cells assessed as inhibition of viral replicon activity up to 20 uM incubated for 30 hrs by dual-Glo luciferase assay", "format": "functional, organism-based", "outline": "as §1"}},
  "note": "The source made the active and inactive calls. No cut-off for these calls is given here. Where a SMILES comes first, the peptide text is derived from it. [ ]: non-standard residue; d: D form. The star is where a group is joined. Palmitoyl = CCCCCCCCCCCCCCCC(=O)*; βAla = NCCC(=O)O",
  "data": [
    {"smiles": "CCCCCCCCCCCCCCCC(=O)NCCCC[C@H](NC(=O)CCNC(=O)[C@H](CCCCN)NC(=O)[C@H](CCCCN)NC(=O)[C@H](Cc1ccc(O)cc1)NC(=O)[C@@H](NC(=O)[C@H](CCC(=O)O)NC(=O)[C@H](CCC(=O)O)NC(=O)[C@@H](NC(=O)[C@H](CCCCN)NC(=O)[C@H](CCCCN)NC(=O)[C@H](Cc1ccc(O)cc1)NC(=O)[C@@H](NC(=O)[C@H](CCC(=O)O)NC(=O)[C@H](CCC(=O)O)NC(=O)[C@@H](NC(=O)[C@H](CCCCN)NC(=O)[C@H](CCCCN)NC(=O)[C@H](Cc1ccc(O)cc1)NC(=O)[C@@H](NC(=O)[C@H](CCC(=O)O)NC(=O)[C@H](CCC(=O)O)NC(=O)[C@@H](NC(=O)[C@H](CCCCN)NC(=O)[C@H](CCCCN)NC(=O)[C@H](Cc1ccc(O)cc1)NC(=O)[C@@H](NC(=O)[C@H](CCC(=O)O)NC(=O)[C@H](CCC(=O)O)NC(=O)[C@@H](NC(=O)[C@H](CCCCN)NC(=O)[C@H](CCCCN)NC(=O)[C@H](Cc1ccc(O)cc1)NC(=O)[C@@H](NC(=O)[C@H](CCC(=O)O)NC(=O)[C@H](CCC(=O)O)NC(=O)[C@@H](NC(C)=O)[C@@H](C)CC)[C@@H](C)CC)[C@@H](C)CC)[C@@H](C)CC)[C@@H](C)CC)[C@@H](C)CC)[C@@H](C)CC)[C@@H](C)CC)[C@@H](C)CC)[C@@H](C)CC)C(N)=O", "note": "(Ac-IEEIYKKIEEIYKKIEEIYKKIEEIYKKIEEIYKK[βAla]K(Palmitoyl)-NH2)", "values": [
      {"measurement": "CC50 at 72 h", "setting": "[1]", "value": "> 100", "unit": "µM"}
    ]},
    {"smiles": "CC[C@H](C)[C@H](NC(=O)[C@H](Cc1ccc(O)cc1)NC(=O)[C@H](CO)NC(=O)[C@H](CCC(=O)O)NC(=O)[C@H](CCC(=O)O)NC(=O)[C@H](CC(C)C)NC(=O)[C@H](CCCCN)NC(=O)[C@H](CCCCN)NC(=O)[C@@H](NC(=O)[C@@H](NC(=O)[C@H](CCC(=O)O)NC(=O)[C@H](CCC(=O)O)NC(=O)[C@H](CC(C)C)NC(=O)[C@H](CCCCN)NC(=O)[C@H](CCCCN)NC(=O)[C@H](CCSC)NC(=O)[C@H](CCC(=O)O)NC(=O)[C@H](Cc1ccc(O)cc1)NC(=O)[C@H](CCC(=O)O)NC(=O)[C@H](CC(C)C)NC(=O)[C@H](CC(=O)O)NC(=O)[C@H](CC(C)C)NC(=O)[C@H](CC(C)C)NC(=O)[C@@H](NC(=O)[C@@H](NC(=O)[C@H](CC(N)=O)NC(=O)[C@@H](NC(=O)[C@H](CCC(N)=O)NC(=O)[C@@H](NC(=O)[C@H](CC(C)C)NC(=O)[C@H](CO)NC(C)=O)[C@@H](C)O)[C@@H](C)CC)[C@@H](C)O)[C@@H](C)O)C(C)C)C(C)C)C(=O)N[C@@H](CC(=O)O)C(=O)N[C@@H](CC(C)C)C(=O)N[C@@H](CCCCN)C(=O)N[C@@H](CCC(=O)O)C(=O)N[C@@H](CC(C)C)C(N)=O", "values": [
      {"measurement": "EC50", "setting": "[2]", "value": 0.15, "unit": "µM"},
      {"measurement": "CC50 at 48 h", "setting": "[3]", "value": "> 100", "unit": "µM"},
      {"measurement": "Activity", "setting": "Influenza A virus [4]", "value": "inactive"},
      {"measurement": "Activity", "setting": "Influenza A virus [5]", "value": "inactive"}
    ]},
    {"smiles": "CCCCCCCCCCCCCCCC(=O)NCCCC[C@H](NC(=O)CCNC(=O)[C@H](CCCCN)NC(=O)[C@H](CCCCN)NC(=O)[C@H](CO)NC(=O)[C@@H](NC(=O)[C@H](CCC(=O)O)NC(=O)[C@H](CCC(=O)O)NC(=O)[C@@H](NC(=O)[C@H](CCCCN)NC(=O)[C@H](CCCCN)NC(=O)[C@H](CO)NC(=O)[C@@H](NC(=O)[C@H](CCC(=O)O)NC(=O)[C@H](CCC(=O)O)NC(=O)[C@@H](NC(=O)[C@H](CCCCN)NC(=O)[C@H](CCCCN)NC(=O)[C@H](CO)NC(=O)[C@@H](NC(=O)[C@H](CCC(=O)O)NC(=O)[C@H](CCC(=O)O)NC(=O)[C@@H](NC(=O)[C@H](CCCCN)NC(=O)[C@H](CCCCN)NC(=O)[C@H](CO)NC(=O)[C@@H](NC(=O)[C@H](CCC(=O)O)NC(=O)[C@H](CCC(=O)O)NC(=O)[C@@H](NC(=O)[C@H](CCCCN)NC(=O)[C@H](CCCCN)NC(=O)[C@H](CO)NC(=O)[C@@H](NC(=O)[C@H](CCC(=O)O)NC(=O)[C@H](CCC(=O)O)NC(=O)[C@@H](NC(C)=O)[C@@H](C)CC)[C@@H](C)CC)[C@@H](C)CC)[C@@H](C)CC)[C@@H](C)CC)[C@@H](C)CC)[C@@H](C)CC)[C@@H](C)CC)[C@@H](C)CC)[C@@H](C)CC)C(N)=O", "note": "(Ac-IEEISKKIEEISKKIEEISKKIEEISKKIEEISKK[βAla]K(Palmitoyl)-NH2)", "values": [
      {"measurement": "CC50 at 72 h", "setting": "[1]", "value": "> 100", "unit": "µM"}
    ]}
  ]
}
